In brackets after ≈: the same amount, converted by molar mass. Activity calls are given as the source filed them. No cut-off for these calls is given here.
Columns and labels:
[1] = system: MOLT-3; experiment: Cytotoxicity against MOLT3 Leukemia cells by MTS assay; format: functional, cell-based, Homo sapiens; conditions: Homo sapiens, MOLT-3
Summary of the method: (§1)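 MTS tetrazolium reduction assay; cells grown under optimal culture conditions for 20 h with compound at 10 to 500 µM or without it; MTS reagent then added for 1 h at 37 °C, humidified 5% CO2; absorbance read at 490 nm. Triplicate. IC50 is the concentration giving 50% reduction of absorbance.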

[2] = system: THP-1; experiment: Cytotoxicity against THP1 Leukemia cells by MTS assay; format: functional, cell-based, Homo sapiens; conditions: Homo sapiens, THP-1; summary of the method: as §1
[3] = system: MOLT-3; experiment: Cytotoxicity against MOLT3 Leukemia cells after 72 hrs of treatment; format: functional, cell-based; conditions: Homo sapiens, MOLT-3, 72 h
Summary of the method: (§2)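 Trypan blue exclusion; cells exposed under optimal culture conditions to new compounds at 10 to 500 µM (actinomycin D 1 to 200 µM) or control medium for the stated time. CC50 is the concentration causing 50% toxicity by trypan blue.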

[4] = system: U-937; experiment: Cytotoxicity against U937 Lymphoma cells by MTS assay; format: functional, cell-based, Homo sapiens; conditions: Homo sapiens, U-937; summary of the method: as §1
[5] = system: MOLT-3; experiment: Cytotoxicity against MOLT3 Leukemia cells after 48 hrs of treatment; format: functional, cell-based; conditions: Homo sapiens, MOLT-3, 48 h; summary of the method: as §2
[6] = system: Vero; experiment: Cytotoxicity against normal vero kidney cells by MTS assay; format: functional, cell-based, Chlorocebus sabaeus; conditions: Chlorocebus sabaeus, Vero; summary of the method: as §1
[7] = system: MOLT-3; experiment: Cytotoxicity against MOLT3 Leukemia cells after 24 hrs of treatment; format: functional, cell-based; conditions: Homo sapiens, MOLT-3, 24 h; summary of the method: as §2
[8] = system: MOLT-3; experiment: Potentiation of fas-mediated apoptosis in MOLT3 cells; format: functional, cell-based; conditions: Homo sapiens
Summary of the method: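 MOLT-3 cells given anti-fas antibody (CH11) at 25, 50 or 100 ng/mL, alone or immediately after compound at 25 or 50 µM. Cultured 20 h, stained with acridine orange, and apoptosis scored by fluorescence microscopy.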

[9] = system: Coxsackievirus B4; experiment: Antiviral activity against Coxsackie virus B4 in HeLa cells; format: functional; conditions: Enterovirus B
Summary of the method: (§3)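 Virus infection of HeLa cell cultures. The endpoint is the minimum inhibitory concentration (µg/mL) that reduces virus-induced cytopathogenicity by 50%.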

[10] = system: Human alphaherpesvirus 2; experiment: Antiviral activity against Herpes simplex virus 2 G strain in HEL cells; format: functional; conditions: Human alphaherpesvirus 2, G
Summary of the method: (§4)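 Minimum inhibitory concentration (µg/mL) needed to reduce virus-induced cytopathogenicity by 50%; HSV strains in HEL cells, Punta Toro virus in Vero cells.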

[11] = system: Vesicular stomatitis virus; experiment: Antiviral activity against Vesicular stomatitis virus in HeLa cells; format: functional; summary of the method: as §3
[12] = system: Respiratory syncytial virus; experiment: Antiviral activity against Respiratory syncytial virus in HeLa cells; format: functional; conditions: human respiratory syncytial virus; summary of the method: as §3
[13] = system: Coxsackievirus B4; experiment: Antiviral activity against Coxsackie virus B4 in vero cells; format: functional; conditions: Enterovirus B
Summary of the method: (§5)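 Virus infection of Vero cell cultures. The endpoint is the minimum inhibitory concentration (µg/mL) that reduces virus-induced cytopathogenicity by 50%.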

[14] = system: HEL; experiment: Antiviral activity against HEL cells; format: functional, Homo sapiens; conditions: Homo sapiens, HEL; read-out: MCC
Summary of the method: (§6)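 Cytotoxicity scored as the concentration giving a microscopically detectable alteration of normal cell morphology in HEL, HeLa or Vero cells.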

[15] = system: Human alphaherpesvirus 1; experiment: Antiviral activity against herpes simplex virus 1 TK- KOS ACVr strain in HEL cells; format: functional; conditions: Human alphaherpesvirus 1, TK- KOS ACVr; read-out: MIC50; summary of the method: as §4
[16] = system: Human alphaherpesvirus 1; experiment: Antiviral activity against Herpes simplex virus 1 KOS strain in HEL cells; format: functional, Human herpesvirus 1 strain KOS; conditions: Human alphaherpesvirus 1, KOS; summary of the method: as §4
[17] = system: Mammalian orthoreovirus 1; experiment: Antiviral activity against Reovirus 1 in vero cells; format: functional; summary of the method: as §5
[18] = system: Sindbis virus; experiment: Antiviral activity against Sindbis virus in vero cells; format: functional; summary of the method: as §5
[19] = system: Vero; experiment: Antiviral activity against vero cells; format: functional, Chlorocebus sabaeus; conditions: Chlorocebus sabaeus, Vero; read-out: MCC; summary of the method: as §6
[20] = system: Vaccinia virus; experiment: Antiviral activity against Vaccinia virus in HEL cells; format: functional; conditions: Orthopoxvirus vaccinia
Summary of the method: (§7)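 Virus infection of HEL cell cultures. The endpoint is the minimum inhibitory concentration (µg/mL) that reduces virus-induced cytopathogenicity by 50%.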

[21] = system: Vesicular stomatitis virus; experiment: Antiviral activity against Vesicular stomatitis virus in HEL cells; format: functional; summary of the method: as §7
[22] = system: Punta Toro virus; experiment: Antiviral activity against Punta Toro virus in vero cells; format: functional; conditions: Punta Toro virus; read-out: MIC50; summary of the method: as §4
[23] = system: Human respirovirus 3; experiment: Antiviral activity against Parainfluenza-3 virus in vero cells; format: functional; summary of the method: as §5
[24] = system: HeLa; experiment: Antiviral activity against HeLa cells; format: functional, Homo sapiens; conditions: Homo sapiens, HeLa; read-out: MCC; summary of the method: as §6

OC[C@@H]1C[C@H](c2c3ccccc3cc3ccccc23)N(Cc2ccccc2)O1 (racemic) showed an IC50 [1] of over 500 µM.
CN1O[C@H](CO)C[C@@H]1c1ccc2ccc3cccc4ccc1c2c34 (racemic) gave an IC50 [1] of 112 µM, an IC50 [2] of 107 µM and an AC50 [3] of 67 µM. The CC50 [3] was 133 µM, the IC50 [4] was 111 µM and the AC50 [5] was 71 µM. The CC50 [5] was 168 µM, the IC50 [6] was 159 µM and the AC50 [7] was 118 µM. The CC50 [7] was 278 µM.
With OC[C@@H]1C[C@H](c2cc3ccccc3c3ccccc23)N(Cc2ccccc2)O1 (racemic) the IC50 [1] was 78 µM, the IC50 [2] was 50 µM and the IC50 [4] was 54 µM. For the same compound, the IC50 [6] was 63 µM, the Activity [8] was “Active” and the AC50 [7] was 69 µM. The CC50 [7] was 73 µM.
CN1O[C@H](CO)C[C@@H]1c1cc2ccccc2c2ccccc12 (racemic) showed an MIC50 [9] of over 16 µg/mL, an IC50 [1] of 125 µM and an MIC50 [10] of over 80 µg/mL. For the same compound, the MIC50 [11] was over 16 µg/mL, the MIC50 [12] was over 16 µg/mL and the MIC50 [13] was over 16 µg/mL. It also gave an MCC [14] of 400 µg/mL, an MIC50 [15] of 48 µg/mL (≈ 164 µM) and an MIC50 [16] of over 80 µg/mL. The MIC50 [17] was over 16 µg/mL, the MIC50 [18] was over 16 µg/mL and the MCC [19] was 80 µg/mL. It also gave an IC50 [2] of 169 µM, an MIC50 [20] of over 80 µg/mL and an IC50 [4] of 153 µM. It also gave an MIC50 [21] of over 80 µg/mL, an MIC50 [22] of 9.6 µg/mL (≈ 32.7 µM) and an MIC50 [23] of over 16 µg/mL. For the same compound, the MCC [24] was 80 µg/mL and the IC50 [6] was 246 µM.
In the case of CN1O[C@@H](CO)C[C@@H]1c1c2ccccc2cc2ccccc12 (racemic), the IC50 [1] is reported as over 500 µM.
In the case of OC[C@@H]1C[C@H](c2ccc3ccc4cccc5ccc2c3c45)N(Cc2ccccc2)O1 (racemic), the IC50 [1] is reported as 127 µM, the IC50 [2] is reported as 192 µM and the AC50 [3] is reported as 67 µM. It also gave a CC50 [3] of 58 µM, an IC50 [4] of 193 µM and an AC50 [5] of 97 µM. The CC50 [5] was 97 µM, the IC50 [6] was 301 µM and the AC50 [7] was over 500 µM. The CC50 [7] was over 500 µM.
In the case of OC[C@H]1C[C@H](c2c3ccccc3cc3ccccc23)N(Cc2ccccc2)O1 (racemic), the IC50 [1] is reported as over 500 µM.

From ChEMBL document CHEMBL1147740, “Synthesis and biological activity of isoxazolidinyl polycyclic aromatic hydrocarbons: potential DNA intercalators” (J Med Chem, 2006)
